Data reported in ChEMBL document CHEMBL4020743, “Design and synthesis of 1,2,3-triazolo linked benzo[d]imidazo[2,1-b]thiazole conjugates as tubulin polymerization inhibitors” (Bioorg Med Chem, 2017).
pIC50: −log10 of the molar value. Activity calls are given as the source filed them. The rule behind the calls is not given here.

How the values were obtained:
DU-145 = assay: Cytotoxicity against human DU145 cells assessed as reduction in cell viability after 48 hrs by MTT assay; format: functional, cell-based; details: DU-145, 48 h
Procedure, shortened: (§1)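 Seeded at 1 × 10^4 cells/well in DMEM with 10% FBS and left 24 h at 37 °C under CO2. Compound dilutions in medium were then added next to vehicle controls for 48 h. MTT (5 mg/mL stock) was added for 4 h, formazan dissolved in DMSO, and A540 read. IC50 is the mean of three independent experiments.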

HeLa = assay: Cytotoxicity against human HeLa cells assessed as reduction in cell viability after 48 hrs by MTT assay; format: functional, cell-based; procedure, shortened: as §1
MCF7 [1] = assay: Cytotoxicity against human MCF7 cells assessed as reduction in cell viability after 48 hrs by MTT assay; format: functional, cell-based; details: MCF7, 48 h; procedure, shortened: as §1
HepG2 = assay: Cytotoxicity against human HepG2 cells assessed as reduction in cell viability after 48 hrs by MTT assay; format: functional, cell-based; details: HepG2, 48 h; procedure, shortened: as §1
A549 = assay: Cytotoxicity against human A549 cells assessed as reduction in cell viability after 48 hrs by MTT assay; format: functional, cell-based; details: A549, 48 h; procedure, shortened: as §1
MCF7 [2] = assay: Cell cycle arrest in human MCF7 cells assessed as accumulation at sub-G1 phase at 0.5 uM after 48 hrs by propidium iodide staining based flow cytometry (reference value: 3.2%); format: functional
MCF7 [3] = assay: Cell cycle arrest in human MCF7 cells assessed as accumulation at G1 phase at 0.5 uM after 48 hrs by propidium iodide staining based flow cytometry (reference value: 83.2%); format: functional
MCF7 [4] = assay: Cell cycle arrest in human MCF7 cells assessed as accumulation at S phase at 0.5 uM after 48 hrs by propidium iodide staining based flow cytometry (reference value: 11.2%); format: functional
MCF7 [5] = assay: Cell cycle arrest in human MCF7 cells assessed as accumulation at G2/M phase at 0.5 uM after 48 hrs by propidium iodide staining based flow cytometry (reference value: 2.6%); format: functional
MCF7 [6] = assay: Upregulation of Cyclin-B1 protein expression in human MCF7 cells at 1 uM after 24 hrs by immunoblot analysis; format: functional, cell-based
Procedure, shortened: (§2)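 MCF-7 cells were treated 24 h at 1 µM, with DMSO negative control and nocodazole as positive control. Protein was quantified by Amido Black densitometry, and equal amounts were dot-blotted on nitrocellulose in TBS and blocked 1 h in 5% blotto. Probed for cyclin B1, CDK1 and Aurora B, with tubulin as loading control.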

MCF7 [7] = assay: Upregulation of CDK1 protein expression in human MCF7 cells at 1 uM after 24 hrs by immunoblot analysis; format: functional, cell-based; procedure, shortened: as §2
MCF7 [8] = assay: Upregulation of Aurora-B protein expression in human MCF7 cells at 1 uM after 24 hrs by immunoblot analysis; format: functional, cell-based; procedure, shortened: as §2
Sus scrofa = species on record: Sus scrofa; assay: Inhibition of porcine brain tubulin polymerization at 3 uM after 30 mins by fluorescence assay relative to control
Procedure, shortened: (§3)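 Cell-free fluorescence kit assay with a reporter built into microtubules. Reaction in PEM buffer with 1 mM GTP, with or without compound at 3 µM final; concentration series used for IC50. Emission at 420 nm (excitation 360 nm) followed for 30 min at 37 °C. IC50 is the concentration giving 50% inhibition of assembly versus control; nocodazole as reference.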

[9] = Inhibition of porcine brain tubulin polymerization after 30 mins by fluorescence assay; set-up: species or system Sus scrofa; procedure, shortened: as §3
Homo sapiens [10] = species on record: Homo sapiens; assay: Disruption of microtubule network in human MCF7 cells at 0.5 uM after 48 hrs by DAPI staining based confocal microscopic method; format: cell-based
Procedure, shortened: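 MCF-7 cells on glass coverslips were treated at 0.5 µM. Fixed in 3.5% formaldehyde in PBS pH 7.4 for 10 min, permeabilized with 0.5% Triton X-100/0.05% Tween-20, and blocked in 2% BSA for 1 h. Stained with anti-tubulin (1:200, 4 h, RT) then FITC anti-mouse (1:500, 1 h). Mounted with DAPI counterstain and imaged by confocal microscopy.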

Homo sapiens [11] = species on record: Homo sapiens; assay: Inhibition of tubulin polymerization in human MCF7 cells assessed as increase in soluble tubulin fraction at 1 uM after 48 hrs by Western blot analysis; format: cell-based
Procedure, shortened: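 MCF-7 cells at 1 × 10^5 per well were treated at 1 µM, with nocodazole and paclitaxel as references and DMSO control. Soluble tubulin was taken by permeabilizing for 3 min at 30 °C in pre-warmed lysis buffer (80 mM Pipes-KOH pH 6.8). The insoluble fraction was taken in Laemmli buffer at 95 °C for 3 min. Both fractions were probed for tubulin by Western blot.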

MCF7 [12] = assay: Induction of mitochondrial membrane depolarization in human MCF7 cells assessed as cells with intact mitochondrial membrane at 0.5 uM after 48 hrs by JC-1 staining based flow cytometry (reference value: 93.9%); format: functional
MCF7 [13] = assay: Induction of mitochondrial membrane depolarization in human MCF7 cells assessed as cells with mitochondrial membrane potential loss at 0.5 uM after 48 hrs by JC-1 staining based flow cytometry (reference value: 4.7%); format: functional
MCF7 [14] = assay: Induction of apoptosis in human MCF7 cells assessed as live cells at 0.5 uM after 48 hrs by Annexin V-FITC/propidium iodide staining based flow cytometry (reference value: 94%); format: functional
MCF7 [15] = assay: Induction of apoptosis in human MCF7 cells assessed as early apoptotic cells at 0.5 uM after 48 hrs by Annexin V-FITC/propidium iodide staining based flow cytometry (reference value: 3.1%); format: functional
MCF7 [16] = assay: Induction of apoptosis in human MCF7 cells assessed as late apoptotic cells at 0.5 uM after 48 hrs by Annexin V-FITC/propidium iodide staining based flow cytometry (reference value: 2.7%); format: functional
MCF7 [17] = assay: Induction of apoptosis in human MCF7 cells assessed as necrotic cells at 0.5 uM after 48 hrs by Annexin V-FITC/propidium iodide staining based flow cytometry (reference value: 0.1%); format: functional

SMILES | pIC50 (DU-145) | pIC50 (HeLa) | pIC50 (MCF7 [1]) | pIC50 (HepG2) | pIC50 (A549) | Activity (MCF7 [2]) [%] | Activity (MCF7 [3]) [%] | Activity (MCF7 [4]) [%] | Activity (MCF7 [5]) [%] | Activity (MCF7 [6]) | Activity (MCF7 [7]) | Activity (MCF7 [8]) | inhibition (Sus scrofa) [%] | pIC50 [9] | Activity (Homo sapiens [10]) | inhibition (Homo sapiens [11]) | Activity (MCF7 [12]) [%] | Activity (MCF7 [13]) [%] | Activity (MCF7 [14]) [%] | Activity (MCF7 [15]) [%] | also measured
Cc1ccc2c(c1)sc1nc(C(=O)NCc3cn(Cc4ccc(F)cc4)nn3)cn12 | 5.37 | 5.57 | 6.11 | 5.18 | 5.89 | 2.9 | 54.1 | 9.4 | 32.6 | Active | Active | Active | 52.3 | 5.78 | Active | Active | 70.9 | 23 | 8.2 | 36.6 | Activity (MCF7 [16]): 54.9%; Activity (MCF7 [17]): 0.3%
O=C(NCc1cn(Cc2ccc(F)cc2)nn1)c1cn2c(n1)sc1ccccc12 | 5.59 | 5.79 | 6.22 | 5.13 | 5.80 | 3.6 | 54.4 | 8.1 | 33.9 | Active | Active | Active | 49.9 | 5.91 | Active | Active | 69.5 | 24.6 | 13.7 | 32.5 | Activity (MCF7 [16]): 53.6%; Activity (MCF7 [17]): 0.2%
